Laboratory results published in ChEMBL document CHEMBL1138564, “Microwave-induced synthesis and anti-microbial activities of 7,10,11,12-tetrahydrobenzo[c]acridin-8(9H)-one derivatives” (2009).
Converted amounts (≈) assume the structure as drawn. Values belong to the compound of their own block, whether it stands above or below them. The source made the active and inactive calls. The rule behind the calls is not given here.

How the values were obtained:
Escherichia coli [1] = test: Antimicrobial activity against Escherichia coli NCIM 2065 after 24 hrs by serial dilution method; format: functional; details: NCIM 2065, 24 h
Summary of the method: (§1)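 Broth dilution MIC in nutrient broth, run only for organisms found sensitive in disc diffusion. Compounds are two-fold serially diluted in 1 ml sterile broth per tube, spanning 3.9 to 1000. Inoculated tubes are incubated at 37 °C for 24 h.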

Pseudomonas aeruginosa [2] = test: Antimicrobial activity against Pseudomonas aeruginosa NCIM 2200 at 1000 ug/disk after 24 hrs by disk diffusion method; format: functional
Summary of the method: (§2)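 Disc diffusion on Mueller–Hinton agar. 100 µl of bacterial suspension at 10⁸ CFU/ml is spread on the plate. Discs carry test compounds at two loadings, dissolved in DMSO; DMSO alone serves as negative control. Ofloxacin disc is the positive reference. Plates are incubated at 37 °C for 24 h, and the inhibition zone diameter is measured.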

Aspergillus flavus [3] = test: Antimicrobial activity against Aspergillus flavus NCIM 902 at 1000 ug/disk after 72 hrs by disk diffusion method; format: functional; details: NCIM 902, 72 h, read-out: DIZ
Summary of the method: (§3)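 Disc diffusion on Sabouraud's dextrose agar. 100 µl of fungal suspension at 10⁶ CFU/ml is spread on the plate. Discs carry test compounds at two loadings in DMSO; DMSO alone is the negative control. Clotrimazole disc is the positive reference. Plates are incubated at 27 °C for 72 h, and the zone of inhibition diameter is measured.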

Rhodotorula mucilaginosa [4] = test: Antimicrobial activity against Rhodotorula rubra NCIM 3174 after 72 hrs by serial dilution method; format: functional; details: NCIM 3174, 72 h
Summary of the method: (§4)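 MIC by broth dilution in Sabouraud's dextrose broth, run only on fungi found sensitive in the disc assay. Twofold serial dilutions were made in 1 ml broth per tube, covering 3.9 to 1000. Inoculated tubes were incubated at 27 °C for 72 h.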

Aliivibrio fischeri [5] = test: Antimicrobial activity against Vibrio fischeri NCIM 2154 at 1000 ug/disk after 24 hrs by disk diffusion method; format: functional
Summary of the method: (§5)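 Disc diffusion. 100 µl of bacterial suspension at 10⁸ CFU/ml was spread on Mueller–Hinton agar. Discs loaded with test compound dissolved in DMSO were placed on the lawn, with a DMSO-only disc as negative control. Plates were incubated at 37 °C for 24 h, and the inhibition zone diameter was measured.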

Trichoderma viride [6] = test: Antimicrobial activity against Trichoderma viride NCIM 1195 at 500 ug/disk after 72 hrs by disk diffusion method; format: functional
Summary of the method: (§6)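 Fungal disc diffusion. 100 µl of suspension at 10⁶ CFU/ml was spread on Sabouraud's dextrose agar. Discs carrying test compound in DMSO were applied, with a DMSO-only disc as negative control. Plates were incubated at 27 °C for 72 h, and the zone of inhibition diameter was measured.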

Escherichia coli [7] = test: Antimicrobial activity against Escherichia coli NCIM 2065 at 500 ug/disk after 24 hrs by disk diffusion method; format: functional; details: NCIM 2065, 24 h, read-out: DIZ; summary of the method: as §2
Aspergillus flavus [8] = test: Antimicrobial activity against Aspergillus flavus NCIM 902 after 72 hrs by serial dilution method; format: functional; details: NCIM 535, 72 h, in the assay text read “NCIM 535” for “NCIM 902”
Summary of the method: (§7)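 MIC by broth dilution in Sabouraud's dextrose broth, only for fungi sensitive in disc diffusion. Two-fold serial dilutions of compounds are made in 1 ml broth per tube, range 3.9 to 1000. Inoculated tubes are incubated at 27 °C for 72 h.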

Klebsiella aerogenes [9] = test: Antimicrobial activity against Klebsiella aerogenes NCIM 2239 at 500 ug/disk after 24 hrs by disk diffusion method; format: functional; summary of the method: as §2
Lipomyces lipofer = test: Antimicrobial activity against Lipomyces lipofer NCIM 3252 at 500 ug/disk after 72 hrs by disk diffusion method; format: functional; summary of the method: as §3
Trichoderma viride [10] = test: Antimicrobial activity against Trichoderma viride NCIM 1195 at 1000 ug/disk after 72 hrs by disk diffusion method; format: functional; details: NCIM 1195, 72 h, read-out: DIZ; summary of the method: as §6
Staphylococcus = test: Antimicrobial activity against Staphylococcus albus NCIM 2178 at 500 ug/disk after 24 hrs by disk diffusion method; format: functional; summary of the method: as §5
[11] = system: Rhodococcus corynebacterioides; test: Antimicrobial activity against Corynebacterium rubrum NCIM 2252 at 1000 ug/disk after 24 hrs by disk diffusion method; format: functional; details: Rhodococcoides corynebacterioides; summary of the method: as §2
Klebsiella aerogenes [12] = test: Antimicrobial activity against Klebsiella aerogenes NCIM 2239 at 1000 ug/disk after 24 hrs by disk diffusion method; format: functional; summary of the method: as §2
Rhodotorula mucilaginosa [13] = test: Antimicrobial activity against Rhodotorula rubra NCIM 3174 at 500 ug/disk after 72 hrs by disk diffusion method; format: functional; details: NCIM 3174, 72 h, read-out: DIZ; summary of the method: as §6
Aspergillus parasiticus [14] = test: Antimicrobial activity against Aspergillus parasiticus NCIM 904 after 72 hrs by serial dilution method; format: functional; details: NCIM 904, 72 h; summary of the method: as §7
Trichoderma viride [15] = test: Antimicrobial activity against Trichoderma viride NCIM 1195 after 72 hrs by serial dilution method; format: functional; details: NCIM 1195, 72 h; summary of the method: as §4
Penicillium chrysogenum = test: Antimicrobial activity against Penicillium chrysogenum NCIM 707 at 500 ug/disk after 72 hrs by disk diffusion method; format: functional; summary of the method: as §3
Rhodotorula mucilaginosa [16] = test: Antimicrobial activity against Rhodotorula rubra NCIM 3174 at 1000 ug/disk after 72 hrs by disk diffusion method; format: functional; details: NCIM 3174, 72 h, read-out: DIZ; summary of the method: as §6
Bacillus subtilis [17] = test: Antimicrobial activity against Bacillus subtilis NCIM 2063 at 1000 ug/disk after 24 hrs by disk diffusion method; format: functional; details: NCIM 2063, 24 h, read-out: DIZ; summary of the method: as §2
[18] = system: Rhodococcus corynebacterioides; test: Antimicrobial activity against Corynebacterium rubrum NCIM 2252 at 500 ug/disk after 24 hrs by disk diffusion method; format: functional; details: Rhodococcoides corynebacterioides; summary of the method: as §2
Aspergillus fumigatus [19] = test: Antimicrobial activity against Aspergillus fumigatus NCIM 902 at 500 ug/disk after 72 hrs by disk diffusion method; format: functional; summary of the method: as §3
Bacillus cereus [20] = test: Antimicrobial activity against Bacillus cereus NCIM 2155 at 1000 ug/disk after 24 hrs by disk diffusion method; format: functional; details: NCIM 2155, 24 h, read-out: DIZ; summary of the method: as §2
Pseudomonas aeruginosa [21] = test: Antimicrobial activity against Pseudomonas aeruginosa NCIM 2200 at 500 ug/disk after 24 hrs by disk diffusion method; format: functional; summary of the method: as §5
Proteus vulgaris [22] = test: Antimicrobial activity against Proteus vulgaris NCIM 2027 at 500 ug/disk after 24 hrs by disk diffusion method; format: functional; summary of the method: as §2
Bacillus cereus [23] = test: Antimicrobial activity against Bacillus cereus NCIM 2155 at 500 ug/disk after 24 hrs by disk diffusion method; format: functional; details: NCIM 2155, 24 h, read-out: DIZ; summary of the method: as §2
Salmonella typhimurium = test: Antimicrobial activity against Salmonella Typhimurium NCIM 2501 at 500 ug/disk after 24 hrs by disk diffusion method; format: functional, Salmonella enterica subsp. enterica serovar Typhimurium; summary of the method: as §5
Aspergillus parasiticus [24] = test: Antimicrobial activity against Aspergillus parasiticus NCIM 904 at 1000 ug/disk after 72 hrs by disk diffusion method; format: functional; details: NCIM 904, 72 h, read-out: DIZ; summary of the method: as §3
Aliivibrio fischeri [25] = test: Antimicrobial activity against Vibrio fischeri NCIM 2154 at 500 ug/disk after 24 hrs by disk diffusion method; format: functional; summary of the method: as §5
Aspergillus fumigatus [26] = test: Antimicrobial activity against Aspergillus fumigatus NCIM 902 at 1000 ug/disk after 72 hrs by disk diffusion method; format: functional; details: NCIM 902, 72 h, read-out: DIZ; summary of the method: as §3
Bacillus subtilis [27] = test: Antimicrobial activity against Bacillus subtilis NCIM 2063 after 24 hrs by serial dilution method; format: functional; details: NCIM 2063, 24 h; summary of the method: as §1
Proteus vulgaris [28] = test: Antimicrobial activity against Proteus vulgaris NCIM 2027 at 1000 ug/disk after 24 hrs by disk diffusion method; format: functional; summary of the method: as §2

- MIC (Escherichia coli [1]): 62.5 µg/mL (≈ 174 µM)
- MIC (Rhodotorula mucilaginosa [4]): 3.9 µg/mL (≈ 10.8 µM)
- MIC (Aspergillus flavus [8]): 62.5 µg/mL (≈ 174 µM)
- MIC (Aspergillus parasiticus [14]): 31.2 µg/mL (≈ 86.7 µM)
- MIC (Trichoderma viride [15]): 125 µg/mL (≈ 347 µM)
- MIC (Bacillus subtilis [27]): 31.2 µg/mL (≈ 86.7 µM)
SMILES: O=C1CCCC2=C1C(c1ccc(Cl)cc1)c1ccc3ccccc3c1N2 (centres undefined)
- zone of inhibition at 1000 µg/disc (Pseudomonas aeruginosa [2]; NCIM 2200, 24 h, read-out: DIZ): 10 mm
- zone of inhibition at 1000 µg/disc (Aspergillus flavus [3]): 10 mm
- zone of inhibition at 1000 µg/disc (Aliivibrio fischeri [5]; NCIM 2154, 24 h, read-out: DIZ): 9 mm
- diameter of the inhibition zone (DIZ) (Trichoderma viride [6]): inactive
- zone of inhibition at 500 µg/disc (Escherichia coli [7]): 7 mm
- diameter of the inhibition zone (DIZ) (Klebsiella aerogenes [9]): inactive
- diameter of the inhibition zone (DIZ) (Lipomyces lipofer): inactive
- zone of inhibition at 1000 µg/disc (Trichoderma viride [10]): 8 mm
- zone of inhibition at 500 µg/disc (Staphylococcus; NCIM 2178, 24 h, read-out: DIZ): 8 mm
- zone of inhibition at 1000 µg/disc ([11]; NCIM 2252, 24 h, read-out: DIZ): 8 mm
- zone of inhibition at 1000 µg/disc (Klebsiella aerogenes [12]; NCIM 2239, 24 h, read-out: DIZ): 9 mm
- zone of inhibition at 500 µg/disc (Rhodotorula mucilaginosa [13]): 12 mm
- zone of inhibition at 500 µg/disc (Penicillium chrysogenum; NCIM 707, 72 h, read-out: DIZ): 7 mm
- zone of inhibition at 1000 µg/disc (Rhodotorula mucilaginosa [16]): 16 mm
- zone of inhibition at 1000 µg/disc (Bacillus subtilis [17]): 12 mm
- zone of inhibition at 500 µg/disc ([18]; NCIM 2252, 24 h, read-out: DIZ): 7 mm
- zone of inhibition at 500 µg/disc (Aspergillus fumigatus [19]; NCIM 902, 72 h, read-out: DIZ): 8 mm
- zone of inhibition at 1000 µg/disc (Bacillus cereus [20]): 13 mm
- zone of inhibition at 500 µg/disc (Pseudomonas aeruginosa [21]; NCIM 2200, 24 h, read-out: DIZ): 7 mm
- zone of inhibition at 500 µg/disc (Proteus vulgaris [22]; NCIM 2027, 24 h, read-out: DIZ): 7 mm
- zone of inhibition at 500 µg/disc (Bacillus cereus [23]): 10 mm
- zone of inhibition at 500 µg/disc (Salmonella typhimurium; Salmonella enterica, NCIM 2501, 24 h, read-out: DIZ): 9 mm
- zone of inhibition at 1000 µg/disc (Aspergillus parasiticus [24]): 12 mm
- zone of inhibition at 500 µg/disc (Aliivibrio fischeri [25]; NCIM 2154, 24 h, read-out: DIZ): 8 mm
- zone of inhibition at 1000 µg/disc (Aspergillus fumigatus [26]): 10 mm
- zone of inhibition at 1000 µg/disc (Proteus vulgaris [28]; NCIM 2027, 24 h, read-out: DIZ): 9 mm

- MIC (Escherichia coli [1]): 125 µg/mL (≈ 366 µM)
- MIC (Rhodotorula mucilaginosa [4]): 15.6 µg/mL (≈ 45.7 µM)
- MIC (Aspergillus flavus [8]): 31.2 µg/mL (≈ 91.4 µM)
- MIC (Aspergillus parasiticus [14]): 62.5 µg/mL (≈ 183 µM)
- MIC (Trichoderma viride [15]): 62.5 µg/mL (≈ 183 µM)
- MIC (Bacillus subtilis [27]): 62.5 µg/mL (≈ 183 µM)
SMILES: O=C1CCCC2=C1C(c1ccccc1O)c1ccc3ccccc3c1N2 (centres undefined)
- diameter of the inhibition zone (DIZ) (Pseudomonas aeruginosa [2]): inactive
- zone of inhibition at 1000 µg/disc (Aspergillus flavus [3]): 11 mm
- diameter of the inhibition zone (DIZ) (Aliivibrio fischeri [5]): inactive
- zone of inhibition at 500 µg/disc (Trichoderma viride [6]; NCIM 1195, 72 h, read-out: DIZ): 9 mm
- zone of inhibition at 500 µg/disc (Escherichia coli [7]): 8 mm
- diameter of the inhibition zone (DIZ) (Klebsiella aerogenes [9]): inactive
- diameter of the inhibition zone (DIZ) (Lipomyces lipofer): inactive
- zone of inhibition at 1000 µg/disc (Trichoderma viride [10]): 10 mm
- diameter of the inhibition zone (DIZ) (Staphylococcus): inactive
- diameter of the inhibition zone (DIZ) [11]: inactive
- diameter of the inhibition zone (DIZ) (Klebsiella aerogenes [12]): inactive
- zone of inhibition at 500 µg/disc (Rhodotorula mucilaginosa [13]): 11 mm
- diameter of the inhibition zone (DIZ) (Penicillium chrysogenum): inactive
- zone of inhibition at 1000 µg/disc (Rhodotorula mucilaginosa [16]): 13 mm
- zone of inhibition at 1000 µg/disc (Bacillus subtilis [17]): 10 mm
- diameter of the inhibition zone (DIZ) [18]: inactive
- diameter of the inhibition zone (DIZ) (Aspergillus fumigatus [19]): inactive
- zone of inhibition at 1000 µg/disc (Bacillus cereus [20]): 8 mm
- diameter of the inhibition zone (DIZ) (Pseudomonas aeruginosa [21]): inactive
- diameter of the inhibition zone (DIZ) (Proteus vulgaris [22]): inactive
- zone of inhibition at 500 µg/disc (Bacillus cereus [23]): 7 mm
- diameter of the inhibition zone (DIZ) (Salmonella typhimurium; Salmonella enterica subsp. enterica serovar Typhimurium): inactive
- zone of inhibition at 1000 µg/disc (Aspergillus parasiticus [24]): 10 mm
- diameter of the inhibition zone (DIZ) (Aliivibrio fischeri [25]): inactive
- zone of inhibition at 1000 µg/disc (Aspergillus fumigatus [26]): 12 mm
- diameter of the inhibition zone (DIZ) (Proteus vulgaris [28]): inactive
